Source: ChEMBL document CHEMBL2406971, “Optimization of Arylamides as Novel, Potent and Brain-penetrant Antiprion Lead Compounds” (ACS Med Chem Lett, 2013)

Columns and labels:
Plasma = assay: Cmax in CD-1 mouse plasma at 10 mg/kg, po after 6 hrs by LC/MS analysis; assay type: ADME, organism-based; design: dose 10 mg/kg, route oral; conditions: in vivo
[1] = AUC (0 to 6 hrs) in CD-1 mouse plasma at 10 mg/kg, po by LC/MS analysis; assay type: ADME, organism-based; design: time < 6 hr, dose 10 mg/kg, route oral
Brain = assay: Cmax in CD-1 mouse brain at 10 mg/kg, po after 6 hrs by LC/MS analysis; assay type: ADME, organism-based; design: dose 10 mg/kg, route oral; conditions: in vivo
[2] = AUC (0 to 6 hrs) in CD-1 mouse brain at 10 mg/kg, po by LC/MS analysis; assay type: ADME, organism-based; design: time < 6 hr, dose 10 mg/kg, route oral
[3] = Cytotoxicity against mouse ScN2a-cl3 cells after 5 days by calcein-AM assay; assay type: cell-based, N2a-cl3; conditions: read-out: LD50
Method in brief: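 Run alongside every EC50 measurement. Toxicity toward ScN2a-cl3 cells scored with the fluorescent probe calcein-AM.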

[4] = Ratio of drug level in brain to plasma in CD-1 mouse at 10 mg/kg, po; assay type: ADME, organism-based; design: dose 10 mg/kg, route oral; conditions: brain and plasma, read-out: BPR
Liver = assay: Half life in mouse liver microsomes at 1 uM by LC/MS/MS analysis; assay type: ADME, Microsome

Row | Compound | Cmax (Plasma) [nM] | AUC(0-t) at 6 h [1] [µM·h] | Cmax (Brain) [nM] | AUC(0-t) at 6 h [2] [µM·h] | CC50 at 120 h [3] [µM] | Kp [4] | t1/2 (Liver) [min]
1 | CC(C)N1CCN(c2ccc(NC(=O)c3ccc(-c4ccccn4)cc3)cc2F)CC1 | 460 | 2.28 | 6750 | 28.7 | > 10 |  | 
2 | CC(C)N1CCN(c2ccc(NC(=O)c3ccc(-c4ccccc4)cc3)cc2)CC1 | 270 | 0.97 | 2520 | 7.48 | > 10 | ≤ 10 | 
3 | CC(C)N1CCN(c2ccc(NC(=O)c3ccc(-c4ccccn4)cc3)c(F)c2)CC1 | 650 | 1.46 | 17300 | 39.8 | > 10 |  | 
4 | CCN1CCN(c2ccc(NC(=O)c3ccc(-c4cccnc4)cc3)cc2)CC1 | 210 | 0.25 | 1440 | 3.32 | > 10 |  | 29.2
5 | CN1CCN(c2ccc(NC(=O)c3ccc(-c4ccccc4)cc3)cc2)CC1 |  |  |  |  | > 5 |  | 
6 | CCN1CCN(c2ccc(NC(=O)c3ccc(-c4ccccc4)cc3)cc2)CC1 | 370 | 1.09 | 7950 | 25.4 |  | ≤ 10 | 
7 | CC(C)N1CCN(c2ccc(NC(=O)c3ccc(-c4ccccn4)cc3)cn2)CC1 |  |  |  |  | > 10 |  | 
8 | CC(C)N1CCN(c2ccc(NC(=O)c3ccc(-c4ccccn4)cc3)nc2)CC1 | 340 | 1.26 | 6000 | 22.3 | > 10 |  | 
9 | CC(C)N1CCN(c2ccc(NC(=O)c3ccc(-c4ccccn4)cc3)cc2)CC1 | 320 | 1.2 | 90 | 0.28 | > 10 |  | 
10 | CCN1CCN(c2ccc(NC(=O)c3ccc(-c4ccccn4)cc3)cc2)CC1 | 280 | 1.05 | 6230 | 24.2 | > 10 |  | 27
11 | CCN1CCN(c2ccc(NC(=O)c3ccc(-c4ccncc4)cc3)cc2)CC1 |  |  |  |  | > 10 |  | 
